Measured values gathered from unrelated publications.
Protocols differ between the studies behind these lines.
Effect on: binding
PIK3CB: Phosphatidylinositol 4,5-bisphosphate 3-kinase catalytic subunit beta isoform (PIK3CB, Homo sapiens, UniProt P42338)
IRAK3: Interleukin-1 receptor-associated kinase 3 (IRAK3, Homo sapiens, UniProt Q9Y616)
UCK2: Uridine-cytidine kinase 2 (UCK2, Homo sapiens, UniProt Q9BZX2)
mnmE: mnmE (Escherichia coli, UniProt P25522)
PIKFYVE: 1-phosphatidylinositol 3-phosphate 5-kinase (PIKFYVE, Homo sapiens, UniProt Q9Y2I7)

CCC(=O)N1CCC(C(=O)N(C)CC(=O)N2CCN(c3nc(-c4cnc(N)nc4C(F)F)nc(N4CCOCC4)n3)CC2)CC1  Kd (PIK3CB): 7.7 nM
COc1cc(Nc2ncc3c(n2)-c2ccc(Cl)cc2C(c2c(F)cccc2OC)=NC3)ccc1C(=O)O  Kd (IRAK3; lysate): 2200 nM
Nc1ccn([C@@H]2O[C@H](CO)[C@@H](O)[C@H]2O)c(=O)n1  Kd (UCK2; fluorescence): 3.7 nM
Nc1nc2c(c(=O)[nH]1)N1CN(c3ccc(C(=O)N[C@@H](CCC(=O)O)C(=O)O)cc3)C[C@H]1CN2  Kd (mnmE; ITC; pH 7.5): 310 nM
COc1ccc(Nc2nnc(-c3ccc(C(=O)NO)cc3)o2)cc1  Kd (Glycogen synthase kinase-3 beta (GSK3B, Homo sapiens, UniProt P49841); SPR): 1000 nM
c1cncc(-c2cccc(Nc3nccc(NC4CCCCC4)n3)c2)c1  Kd (IRAK3; competition with immobilised ligand): 1400 nM
CCC(=O)N1CCC(C(=O)NCC(=O)N2CCN(c3nc(-c4cnc(N)nc4C(F)F)nc(N4CCOCC4)n3)CC2)CC1  Kd (PIK3CB): 0.71 nM
Cc1ncsc1-c1ccc([C@H](C)NC(=O)[C@@H]2C[C@@H](O)CN2C(=O)[C@@H](NC(=O)CCCCCC(=O)N2CCC3(CC2)CCN(c2cncc(Nc4ncc(Cl)c(-c5cccc(-c6ccccc6)c5)n4)c2)C3=O)C(C)(C)C)cc1  Kd (Phosphatidylinositol 5-phosphate 4-kinase type-2 beta (PIP4K2B, Homo sapiens, UniProt P78356)): > 10000 nM
Cc1cc2nc3c(=O)[nH]c(=O)nc-3n(C[C@H](O)[C@H](O)[C@H](O)COP(=O)(O)OP(=O)(O)OC[C@H]3O[C@@H](n4cnc5c(N)ncnc54)[C@H](O)[C@@H]3O)c2cc1C  Kd (Ubiquitin-associated protein 2 (Homo sapiens, UniProt Q5T6F2); lysate): 45 nM
COC(=O)[C@@H](N)CCCCN  Kd (LRP1 (Homo sapiens, UniProt Q07954); fluorescence; pH 7.4): 370000 nM
COc1ccc2[nH]c(C(=O)O)c(/C=C/C(=O)c3ccncc3)c2c1  Kd (PIKFYVE; competition with immobilised ligand): 46 nM
Nc1nc(=O)c2c([nH]1)NC[C@H](CNc1ccc(C(=O)N[C@@H](CCC(=O)O)C(=O)O)cc1)N2C=O  Kd (mnmE; ITC; pH 7.5): 260 nM
[N-]=[N+]=N[C@@H]1[C@H](O)[C@@H](CO)O[C@H]1n1ccc(N)nc1=O  Kd (UCK2; fluorescence): 17.8 nM
Cc1cnc(-c2ccc(-c3ccc(NC(=O)Nc4c(F)cc(F)cc4F)cc3F)c3c2C(=O)NC3)[nH]1  Kd (Dual specificity mitogen-activated protein kinase kinase 1 (MAP2K1, Homo sapiens, UniProt Q02750); competition with immobilised ligand): 23 nM
NC(=O)c1ccc[n+]([C@@H]2O[C@H](COP(=O)([O-])OP(=O)(O)OC[C@H]3O[C@@H](n4cnc5c(N)ncnc54)[C@H](O)[C@@H]3O)[C@@H](O)[C@H]2O)c1  Kd (NAD-dependent histone deacetylase SIR2 (Saccharomyces cerevisiae S288c, UniProt P06700); SPR): 575 nM
COc1ccc2[nH]c(C)c(/C=C/C(=O)c3ccncc3)c2c1  Kd (PIKFYVE; competition with immobilised ligand): 6.9 nM
